Measurements published in ChEMBL document CHEMBL4732156, “Novel boronium salt exhibits substantial antibacterial activity when compared to a commercial quaternary ammonium disinfectant” (Bioorg Med Chem Lett, 2021).
Calls of active or inactive are those of the source. No cut-off for these calls is given here.

Key:
Staphylococcus aureus [1] = assay: Antibacterial activity against Staphylococcus aureus ATCC 29213 assessed as reduction in bacterial growth incubated for 24 hrs by turbidity based analysis; assay type: functional
Outline: (§1)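 Broth microdilution in Mueller–Hinton broth. Agents start from 4.5% stocks and are diluted two-fold in deionized water. Final well range is 22.5 to 0.02 mg/mL; inoculum is about 5.0×10^5 CFU/mL from 18–24 h SBA colonies. Plates are incubated 18–24 h at 37 °C in ambient air at 100 rpm. MIC is the lowest concentration giving a clear well on mirrored 3X visual reading.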

Pseudomonas aeruginosa [2] = assay: Antibacterial activity against Pseudomonas aeruginosa ATCC 27853 assessed as reduction in bacterial growth incubated for 24 hrs by turbidity based analysis; assay type: functional; outline: as §1
Escherichia coli [3] = assay: Antibacterial activity against Escherichia coli ATCC 25922 assessed as reduction in bacterial growth incubated for 24 hrs by turbidity based analysis; assay type: functional; outline: as §1
Staphylococcus aureus [4] = assay: Bactericidal activity against Staphylococcus aureus ATCC 29213 incubated for 24 hrs followed by transferring and culturing on SBA plate and measured after 18 to 24 hrs by agar plate based analysis; assay type: functional; settings: time 42-48 hrs
Outline: (§2)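 After 24 h of microdilution (about 5.0×10^5 CFU/mL, Mueller–Hinton broth, 37 °C, 100 rpm), 100 µL from each clear well, including the MIC well, is spread on 5% sheep blood agar. Plates are incubated 18–24 h at 37 °C. MBC is the first concentration giving zero colonies.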

Pseudomonas aeruginosa [5] = assay: Bactericidal activity against Pseudomonas aeruginosa ATCC 27853 incubated for 24 hrs followed by transferring and culturing on SBA plate and measured after 18 to 24 hrs by agar plate based analysis; assay type: functional; settings: time 42-48 hrs; outline: as §2
Escherichia coli [6] = assay: Bactericidal activity against Escherichia coli ATCC 25922 incubated for 24 hrs followed by transferring and culturing on SBA plate and measured after 18 to 24 hrs by agar plate based analysis; assay type: functional; settings: time 42-48 hrs; outline: as §2
Staphylococcus aureus [7] = assay: Potency index, ratio of MIC of BacDown QAC to MIC of compound for antibacterial activity against Staphylococcus aureus ATCC 29213 assessed as reduction in bacterial growth incubated for 24 hrs by turbidity based analysis; assay type: functional
Pseudomonas aeruginosa [8] = assay: Potency index, ratio of MIC of BacDown QAC to MIC of compound for antibacterial activity against Pseudomonas aeruginosa ATCC 27853 assessed as reduction in bacterial growth incubated for 24 hrs by turbidity based analysis; assay type: functional
Escherichia coli [9] = assay: Potency index, ratio of MIC of BacDown QAC to MIC of compound for antibacterial activity against Escherichia coli ATCC 25922 assessed as reduction in bacterial growth incubated for 24 hrs by turbidity based analysis; assay type: functional
Staphylococcus aureus [10] = assay: Antibacterial activity against Staphylococcus aureus ATCC 29213 assessed as zone of inhibition at 1:128 dilution incubated for 24 hrs by disc diffusion method; assay type: functional
Outline: (§3)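 Kirby-Bauer disc diffusion. 6 mm paper discs are loaded with 20 µL of the 1:8 (2.81 mg/mL) or 1:128 (0.17 mg/mL) dilution, dried 30 min and stored at 4–8 °C. A lawn of about 5.0×10^5 CFU/mL is swabbed onto Mueller–Hinton agar with the plate spinning. Plates are incubated 24 h at 37 °C and the inhibition zone is measured in mm by digital caliper.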

Staphylococcus aureus [11] = assay: Antibacterial activity against Staphylococcus aureus ATCC 29213 assessed as zone of inhibition at 1:8 dilution incubated for 24 hrs by disc diffusion method; assay type: functional; outline: as §3
Pseudomonas aeruginosa [12] = assay: Antibacterial activity against Pseudomonas aeruginosa ATCC 27853 at 1:8 dilution incubated for 24 hrs by disc diffusion method; assay type: functional, organism-based; outline: as §3
Pseudomonas aeruginosa [13] = assay: Antibacterial activity against Pseudomonas aeruginosa ATCC 27853 at 1:128 dilution incubated for 24 hrs by disc diffusion method; assay type: functional, organism-based; outline: as §3
Escherichia coli [14] = assay: Antibacterial activity against Escherichia coli ATCC 25922 at 1:8 dilution incubated for 24 hrs by disc diffusion method; assay type: functional, organism-based; outline: as §3
Escherichia coli [15] = assay: Antibacterial activity against Escherichia coli ATCC 25922 at 1:128 dilution incubated for 24 hrs by disc diffusion method; assay type: functional, organism-based; outline: as §3
Erythrocyte [16] = assay: Induction of hemolysis in RBC (unknown origin) at lower concentration; assay type: cell-based
Erythrocyte [17] = assay: Induction of hemolysis in RBC (unknown origin) at higher concentration; assay type: cell-based

MIC (Staphylococcus aureus [1])	MIC (Pseudomonas aeruginosa [2])	MIC (Escherichia coli [3])	Structure (SMILES)	MBC (Staphylococcus aureus [4])	MBC (Pseudomonas aeruginosa [5])	MBC (Escherichia coli [6])	Ratio (Staphylococcus aureus [7])	Ratio (Pseudomonas aeruginosa [8])	Ratio (Escherichia coli [9])	inhibition zone (IZ) (Staphylococcus aureus [10])	inhibition zone (IZ) (Staphylococcus aureus [11])	Activity (Pseudomonas aeruginosa [12])	Activity (Pseudomonas aeruginosa [13])	Activity (Escherichia coli [14])	Activity (Escherichia coli [15])	Activity (Erythrocyte [16])	Activity (Erythrocyte [17])
20 µg/mL	170 µg/mL	40 µg/mL	CCCCCCCCCCCCCCCC[N+](C)(C)[BH2-][N+](C)(C)Cc1ccccc1.I	40 µg/mL	170 µg/mL	40 µg/mL	4	8	4	7.6 mm	14.8 mm	inactive	inactive	inactive	inactive	Non-Toxic	Toxic
> 22500 µg/mL	> 22500 µg/mL	> 22500 µg/mL	CCCCCCCCCCCCCCCC[N+](C)(C)[BH2-][N+](C)(C)C.I	–	–	–	–	–	–	–	–	inactive	inactive	inactive	inactive	Non-Toxic	Toxic
